ChEMBL document CHEMBL1221230, “Inhibition of eukaryotic translation elongation by cycloheximide and lactimidomycin” (Nat Chem Biol, 2010)
Active and inactive are the calls of the source. The calls are words filed in the database; no cut-off is given here.

Assays:
[1] = test system: MCF-10A; assay: Anticancer activity against human MCF10A cells after 24 hrs by [3H]thymidine incorporation assay; format: functional, cell-based
[2] = test system: MDA-MB-231; assay: Antitumor activity against human MDA-MB-231 cells xenografted in nude mouse assessed as inhibition of tumor growth at 0.6 mg/kg, sc qd for 1 month administered post tumor implantation; format: functional, organism-based; set-up: dose 0.6 mg/kg
How it was run: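 Two million MDA-MB-231 cells injected subcutaneously into female nude mice; once tumours palpable, compound 0.6 mg/kg or solvent given daily for one month; tumour growth followed.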

[3] = test system: Saccharomyces cerevisiae; assay: Antimicrobial activity against Saccharomyces cerevisiae J47alpha; format: functional, organism-based
How it was run: (§1)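 Four isogenic S. cerevisiae strain pairs, each differing only by presence or absence of cyh2, exposed to varying compound concentrations; growth read by optical density; IC50 derived per strain, resistance as ratio between paired strains.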

[4] = test system: Saccharomyces cerevisiae; assay: Antimicrobial activity against Saccharomyces cerevisiae JB503; format: functional, organism-based; how it was run: as §1
[5] = test system: Saccharomyces cerevisiae; assay: Antimicrobial activity against Saccharomyces cerevisiae BY686 expressing ribosomal protein cyh2 and harboring mutation in rpl28; format: functional, organism-based; how it was run: as §1
[6] = test system: Saccharomyces cerevisiae; assay: Antimicrobial activity against Saccharomyces cerevisiae BY108; format: functional, organism-based; how it was run: as §1
[7] = test system: Saccharomyces cerevisiae; assay: Antimicrobial activity against Saccharomyces cerevisiae BY740 expressing ribosomal protein cyh2 and harboring mutation in rpl28; format: functional, organism-based; how it was run: as §1
[8] = test system: Saccharomyces cerevisiae; assay: Fold resistance, ratio of IC50 Saccharomyces cerevisiae J407alpha expressing ribosomal protein cyh2 and harboring mutation in rpl28 to IC50 for Saccharomyces cerevisiae J47alpha; format: functional; how it was run: as §1
[9] = test system: Saccharomyces cerevisiae; assay: Fold resistance, ratio of IC50 for Saccharomyces cerevisiae BY686 expressing ribosomal protein cyh2 and harboring mutation in rpl28 to IC50 Saccharomyces cerevisiae JB503; format: functional; how it was run: as §1
[10] = test system: Saccharomyces cerevisiae; assay: Fold resistance, ratio of IC50 for Saccharomyces cerevisiae BY724 expressing ribosomal protein cyh2 and harboring mutation in rpl28 to IC50 for Saccharomyces cerevisiae BY108; format: functional; how it was run: as §1
[11] = test system: HEK-293T; assay: Effect on polyribosome profiling in human HEK293T cells assessed as depletion of polysomes at 50 uM after 30 mins by spectrophotometry; format: functional, cell-based
How it was run: (§2)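 HEK 293T cells treated 30 min with compound, then lysed; lysates centrifuged through 15–45% sucrose gradient to give polysome profiles.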

[12] = test system: HEK-293T; assay: Effect on polyribosome profiling in human HEK293T cells assessed as accumulation of 80S ribosomes at 50 uM after 30 mins by spectrophotometry; format: functional, cell-based; how it was run: as §2
[13] = Inhibition of [32P]deacetylated phe-tRNA binding to 60S ribosome E-site by footprinting assay
[14] = Inhibition of elF4A-mediated renilla luciferase translational activity at 200 to 2000 nM in presence of HCV IRES element
[15] = test system: HeLa; assay: Antiproliferative activity against human HeLa cells assessed as incorporation of [3H]thymidine in nuclear DNA at 2.5 uM after 24 hrs by scintillation counting; format: functional, cell-based
How it was run: (§3)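 Each of three tumour cell lines incubated with compound at 2.5 μM for 24 h, then [³H]thymidine added to monitor DNA synthesis; initial proliferation screen.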

[16] = test system: MDA-MB-231; assay: Antiproliferative activity against human MDA-MB-231 cells assessed as incorporation of [3H]thymidine in nuclear DNA at 2.5 uM after 24 hrs by scintillation counting; format: functional, cell-based; how it was run: as §3
[17] = test system: Jurkat; assay: Antiproliferative activity against human Jurkat cells assessed as incorporation of [3H]thymidine in nuclear DNA at 2.5 uM after 24 hrs by scintillation counting; format: functional, cell-based; how it was run: as §3
[18] = test system: HeLa; assay: Inhibition of protein synthesis in human HeLa cells assessed as [35S]cysteine/methionine utilization after 2 hrs by scintillation spectroscopy; format: functional, cell-based
How it was run: (§4)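 HeLa cells incubated 2 h with varying compound concentrations plus [³⁵S]cysteine/methionine (translation) or [³H]uridine (transcription). Protein synthesis: scintillation counting of TCA-precipitated protein on PVDF membrane. Transcription: scintillation counting of nucleic acids bound to GF/C glass fibre filter.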

[19] = test system: HeLa; assay: Inhibition of transcriptional activity in human HeLa cells assessed as [3H]uridine utilization after 2 hrs by scintillation counting; format: functional, cell-based; how it was run: as §4
[20] = target: T1, Elongation factor 1-alpha 1 (Homo sapiens) (UniProt P68104); assay: Inhibition of eEF1A-mediated tRNA binding to ternary complex at 200 uM after 10 mins by filtration binding assay
T1 sequence (whole entry): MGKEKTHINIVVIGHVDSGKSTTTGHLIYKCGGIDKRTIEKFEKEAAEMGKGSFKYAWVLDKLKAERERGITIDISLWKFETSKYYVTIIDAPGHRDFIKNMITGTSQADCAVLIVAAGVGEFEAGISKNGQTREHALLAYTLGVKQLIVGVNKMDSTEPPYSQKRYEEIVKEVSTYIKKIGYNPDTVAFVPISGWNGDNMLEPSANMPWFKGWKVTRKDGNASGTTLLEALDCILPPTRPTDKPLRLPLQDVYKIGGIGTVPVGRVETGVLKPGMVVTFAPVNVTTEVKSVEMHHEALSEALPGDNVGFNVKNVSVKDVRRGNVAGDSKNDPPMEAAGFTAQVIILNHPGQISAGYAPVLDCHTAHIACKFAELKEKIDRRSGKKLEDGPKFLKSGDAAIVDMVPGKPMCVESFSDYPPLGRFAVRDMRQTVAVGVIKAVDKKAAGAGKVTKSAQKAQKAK
How it was run: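 Ribosomes (89 pmol) in 20 mM HEPES pH 7.4, 100 mM KCl, 10 mM MgCl₂, 1 mM DTT with 200 ng poly(U), 2.2 μg eEF1A, 150 μM GDPNP and 200 μM compound, before 10 pmol [¹⁴C]Phe-tRNA^Phe added; 10 min at 37°C; nitrocellulose filtration, scintillation counting.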

[21] = target: Elongation factor 2 (Homo sapiens) (UniProt P13639); assay: Inhibition of eEF2-mediated tRNA translocation assessed as inhibition of phenylalanyl puromycin formation
How it was run: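 Set up as eEF1A binding assay but with GTP; 5 min at 37°C, compound added to 200 μM final, 5 min at room temperature, then eEF2, puromycin and GTP added; 10 min at 37°C; ethyl acetate-extractable phenylalanyl-puromycin counted by scintillation.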

[22] = target: Elongation factor 2 (Homo sapiens) (UniProt P13639); assay: Inhibition of eEF2-mediated tRNA translocation assessed as induction of dipeptide accumulation by TLC
[23] = test system: Saccharomyces cerevisiae; assay: Antimicrobial activity against Saccharomyces cerevisiae J407alpha expressing ribosomal protein cyh2 and harboring mutation in rpl28; format: functional, organism-based; how it was run: as §1
[24] = Binding affinity to 60S ribosome E-site by footprinting assay
How it was run: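 DMS footprinting of salt-washed 80S ribosomes preincubated 5 min at room temperature with compound, DMS then 5 min at 37°C; rRNA primer extension with AMV reverse transcriptase and [α-³²P]TTP, sequencing gel. For K_D, 300 μl volume at 50 or 100 nM ribosomes titrated with increasing compound.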

[25] = test system: Hs-578T; assay: Anticancer activity against human Hs 578T cells after 24 hrs by [3H]thymidine incorporation assay; format: functional, cell-based
[26] = test system: HCC1937; assay: Anticancer activity against human HCC1937 cells after 24 hrs by [3H]thymidine incorporation assay; format: functional, cell-based
[27] = test system: HCC1395; assay: Anticancer activity against human HCC1395 cells after 24 hrs by [3H]thymidine incorporation assay; format: functional, cell-based
[28] = test system: HCC2218; assay: Anticancer activity against human HCC2218 cells after 24 hrs by [3H]thymidine incorporation assay; format: functional, cell-based
[29] = Effect on peptidyl transfer assessed as [35S]methionyl-puromycin formation by TLC

## C/C(=C\[C@H](C)C(=O)C[C@H](O)CC1CC(=O)NC(=O)C1)[C@@H]1OC(=O)/C=C/CC/C=C/C=C\[C@@H]1C [LACTIMIDOMYCIN]
[1]
  Activity: Active
[2]
  Activity: Active
[3]
  IC50: 4.6 nM
[4]
  IC50: 58 nM
[5]
  IC50: 596 nM
[6]
  IC50: 488 nM
[7]
  IC50: 1210 nM
[8]
  Ratio IC50: 241
[9]
  Ratio IC50: 10.3
[10]
  Ratio IC50: 13.4
[11]
  Activity: Active
[12]
  Activity: Active
[13]
  inhibition: Active
[14]
  inhibition: Active
[15]
  Activity: inactive
[16]
  Activity: inactive
[17]
  Activity: inactive
[18]
  IC50: 37.8 nM
  inhibition: Dose-dependent effect
[19]
  IC50: > 10000 nM
[20]
  inhibition: inactive
[21]
  inhibition: Active
[22]
  inhibition: Active
[23]
  IC50: 1110 nM
[24]
  Activity: Dose-dependent effect
  Kd: 500 nM
[25]
  Activity: Active
[26]
  Activity: Active
[27]
  Activity: Active
[28]
  Activity: Active
[29]
  Activity: inactive
